# Assay outcomes from PubChem BioAssay.
# CR mimetic SO – reduction of superoxide in aged yeast, primary screen, HTS. S. cerevisiae aged cells, superoxide DHE fluorescence; hits give low values. superoxide response (% of plate mean), % at 10 µM. hit rate 0.18% among 330,000. AID 2690, 2010;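 active means superoxide response under a set limit, about three screen SD below normal, cut at about 65% in these data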;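 further: yeast aged for seven days with compound at 30 °C before DHE staining; 100% = average MFI of all compound-treated wells on the plate with controls excluded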
# TRPC4 potent – positive allosteric modulators of TRPC4, primary screen, cell-based, mouse TRPC4beta, HEK293 mu-opioid, Fluo-4 calcium. B-score at 10 µM. Short transient receptor potential channel 4 (Mus musculus), Q9QUQ5. DAMGO EC20, Fluo-4 Ca2+ flux; hits give high values. AID 2227, 2009. hit rate 0.42% among 310,000;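 active means B-score of calcium response area above 5 SD of library B-scores, with initial fluorescence ratio within 5 SD of library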;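 further: B-score of integrated fluorescence ratio over time as area under calcium response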
# TRPC6 inhibitor – mouse TRPC6 channel inhibitors, primary screen, cell-based, HEK293, membrane potential dye. B-score at 10 µM. hit rate 1.1% among 310,000. Short transient receptor potential channel 6 (Mus musculus), Q61143. AID 2553, 2010. ACh-evoked depolarization; hits give low values;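 active means B-score under library mean minus 3 SD, initial fluorescence not abnormally high, positive integrated signal ratio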;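 further: B-score derived from integrated fluorescence ratio over the kinetic read; more negative B-score means stronger inhibition of depolarization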
# TRPC4 block – inhibitors of mouse TRPC4 channel, primary screen, Fluo4 calcium, HEK293 TRPC4beta/mu-opioid cells; B-score at 10 µM; Short transient receptor potential channel 4 (Mus musculus), Q9QUQ5; hit rate 0.39% among 300,000; DAMGO-evoked Fluo4 calcium flux; hits give low values; AID 2247, 2010;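 active means B-score over 3 SD under the library average, no early fluorescence shift, positive overall ratio signal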
#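 Assay system: HEK293 cells with stable TRPC4beta plus mu-opioid receptor expression. Dosing: single dose. Measured by: Fluo4 Ca2+ flux fluorescence. Also added: DAMGO in two steps, submaximal then maximal. Read-out: B score from integrated Fluo4 fluorescence ratio.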
# TRPC4 act – activators of mouse TRPC4 channel, primary screen, Fluo4 calcium, HEK293 TRPC4beta/mu-opioid cells; Short transient receptor potential channel 4 (Mus musculus), Q9QUQ5; hit rate 0.49% among 310,000; Fluo4 calcium fluorescence; hits give high values; B-score at 10 µM;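 active means B-score above 5 SD of library B-scores, and initial fluorescence ratio not above library mean plus 5 SD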;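 further: positive B-score marks a calcium rise read as TRPC4 activation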
#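 system = HEK293 cells stably co-expressing mouse TRPC4beta and mu-opioid receptor | schedule = Fluo4 dye loading 45 min at room temperature, 110 s recording | measure = B-scored integrated calcium fluorescence ratio | signal = Fluo4 calcium-sensitive dye fluorescence, kinetic, 1 Hz baseline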
# TRPC6 activator – mouse TRPC6 channel activators, primary screen, cell-based, HEK293, membrane potential dye; Short transient receptor potential channel 6 (Mus musculus), Q61143; HEK293-TRPC6 membrane potential dye fluorescence; hits give high values; B-score at 10 µM; hit rate 0.13% among 310,000;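 active means B-score of the integrated fluorescence ratio above library mean plus 3 SD, and starting fluorescence ratio within library mean plus 5 SD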;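 further: higher score means more depolarization so channel activation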
# TRPC4 spec 2 – second check of whether TRPC6 inhibitors also affect mouse TRPC4 | HEK293 TRPC4/MOR, membrane potential dye fluorescence; channel activated by saturating DAMGO dose | inhibition, % at 10 µM | hit rate 42% among 920 | shares compounds with TRPC6 inhibitor;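 active means compounds whose fluorescence signal differed from control wells by over 3 SD, either direction, in both duplicate plates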
# TRPC4 spec – mouse TRPC4 modulation by TRPC6 hits, confirmation, selectivity assay for TRPC6 inhibitor project, cell-based, HEK293 TRPC4/mu-opioid, membrane potential dye; shares compounds with TRPC6 inhibitor; membrane potential fluorescence; activity change, negative = inhibition, % at 10 µM; hit rate 61% among 920;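 active means rise or fall in signal beyond 3 SD of buffer-only wells in both replicate plates, either sign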;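 further: integrated kinetic ratio of fluorescence range over baseline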
# HEK293 MPD ctr 2-1 – nonspecific membrane potential effects, parental HEK293, confirmation, counter-screen for TRPC6 inhibitor project, cell-based, second counter screen; shares compounds with TRPC6 inhibitor; parental HEK293 membrane potential dye fluorescence; maximal acetylcholine challenge after compound addition; signal change vs control, % at 10 µM; hit rate 31% among 920; AID 2779, 2010;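 active means membrane potential signal moving either way by over 3 SD of the maximum-effect control, in both duplicate plates, meaning non-specific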
# HEK293 MPD ctr-1 – membrane potential modulation in parental HEK293, confirmation, counter-screen for TRPC6 inhibitor project, cell-based; shares compounds with TRPC6 inhibitor; membrane potential signal change, % at 10 µM; AID 2780, 2010; parental HEK293 membrane potential dye fluorescence; hit rate 60% among 920;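 active means membrane potential signal shifting up or down by more than 3 SD of buffer-only wells, on both duplicate plates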
# HEK293 MPD ctr-2 – parental HEK293 membrane potential modulation, confirmation, counter-screen for TRPC6 modulator project, cell-based; membrane potential signal change, % at 10 µM; hit rate 51% among 2,400; shares compounds with TRPC6 inhibitor; AID 488924, 2010; membrane potential dye fluorescence;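 active means membrane potential signal moves up or down beyond 5 SD from buffer-only wells, on both duplicate plates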
# HEK293 MPD ctr 2-2 – second check of TRPC6 modulator effects in parental HEK293 cells. shares compounds with TRPC6 inhibitor. membrane potential dye fluorescence; after compound, maximal acetylcholine stimulation. inhibition, % at 10 µM. hit rate 14% among 2,400;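 active means membrane potential signal drops by more than 5 SD from the mean control signal, in both duplicate plates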;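 further: plate controls were acetylcholine ECmax control wells for no effect and buffer only wells for full effect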
# TRPC4 ctr mod – TRPC4 modulation by TRPC6 hit compounds, confirmation, selectivity assay for TRPC6 modulator project, cell-based, HEK293 TRPC4/mu-opioid, membrane potential dye, mouse; shares compounds with TRPC6 inhibitor; membrane potential fluorescence; percent change from control (negative = decrease, positive = increase), % at 10 µM; hit rate 69% among 2,400;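 active means membrane potential signal moved up or down beyond 5 SD of buffer control wells, in both duplicate plates, actives on both sides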;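 further: plate controls were assay buffer wells for no effect and DAMGO maximal-effect wells for full effect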
# TRPC4/MOR inh 2 – second check of whether TRPC6 modulators also affect mouse TRPC4 | shares compounds with TRPC6 inhibitor | HEK293 TRPC4/mu-opioid, membrane potential dye fluorescence; stimulated with maximal-effect DAMGO | inhibition, % at 10 µM | hit rate 55% among 2,400 | AID 488928;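 active means drop in membrane potential signal beyond 5 SD of the control wells in both duplicate plates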;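 further: TRPC4 counter screen for TRPC6 hits run under conditions tuned for TRPC6 not TRPC4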
# TRPC6 block conf – mouse TRPC6 channel inhibitors, confirmation, HEK293 cells, membrane potential dye, duplicate. shares compounds with TRPC6 inhibitor. ACh-evoked depolarization. inhibition, % at 10 µM. hit rate 43% among 3,300. AID 488960, 2010;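 active means fluorescence ratio falls more than 5 SD below the full-stimulation control mean, in both duplicate runs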;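 further: integrated fluorescence ratio of peak minus minimum over baseline after agonist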
# TRPC6 act confirm – mouse TRPC6 channel activators, confirmation, HEK293 cells, membrane potential dye, duplicate. shares compounds with TRPC6 inhibitor. activation, % at 10 µM. HEK293-TRPC6 membrane potential dye fluorescence, FDSS. hit rate 11% among 2,800;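 active means ratio signal rise beyond 5 SD above unstimulated control wells' mean, seen in both duplicate runs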;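 further: plate controls were buffer EC0 wells for no effect and acetylcholine ECmax response for full effect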
# Active calls of the source: *; i = inactive; x = not tested or not shown. Hits are enriched below; roughly 2.3% of the tested compounds scored in any of these assays.
SMILES,CR mimetic SO,TRPC4 potent,TRPC6 inhibitor,TRPC4 block,TRPC4 act,TRPC6 activator,TRPC4 spec 2,TRPC4 spec,HEK293 MPD ctr 2-1,HEK293 MPD ctr-1,HEK293 MPD ctr-2,HEK293 MPD ctr 2-2,TRPC4 ctr mod,TRPC4/MOR inh 2,TRPC6 block conf,TRPC6 act confirm
COCCCNC(=S)N1CCCN(c2nc3cc(C)ccc3cc2C#N)CC1,100,i,-11*,i,i,i,i,i,i,i,x,x,x,x,85%*,x
c1cncc(CNc2ncnc3sccc23)c1,114,i,i,i,44*,28*,x,x,x,x,i,i,i,i,i,i
CC(=O)Nc1ccc(S(=O)(=O)N2CC(=O)NC(=O)C2)cc1,86,i,i,i,i,i,x,x,x,x,x,x,x,x,x,x
O=C(O)Cn1c(=S)sc2ccccc21,97,i,i,i,i,i,x,x,x,x,x,x,x,x,x,x
CN(C)C=NCCn1c(N2CCOCC2)nc2c1c(=O)n(C)c(=O)n2C,95,i,-7.1*,i,i,i,x,x,x,x,-274%*,i,-44%*,35%*,i,i
Nc1c(-c2cccc(Cl)c2)cnn1-c1ccccc1,123,i,-7.1*,i,i,i,x,x,x,x,-124%*,i,-18%*,76%*,52%*,i
CCCCC[n+]1cccc2c3ccccc3ccc21,104,i,-9.2*,i,i,i,x,x,x,x,-238%*,i,-39%*,66%*,58%*,i
